# This excerpt belongs to a sample that is enriched for hits.
# Insulin prom act = TRM-6 insulin promoter activation; TRM-6 cells, insulin promoter eGFP reporter, imaging; plate-scaled: unstimulated 0, stimulated control 100; activation, % at 2 µM; 130,000 tested, 0.81% active; AID 1296;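 active = activation at 2 µM above a set limit, confirmed on inspection of the cell images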;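 note: share of cells whose green reporter signal exceeds an intensity cutoff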
#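 System – human fetal islet-derived TRM-6 cells with tamoxifen-inducible insulin promoter–eGFP reporter · Amount – 1,000 cells per well · Schedule – overnight tamoxifen, then two-day compound incubation at 37 °C · Detection – high-content imaging of fixed cells with Hoechst nuclear stain · Read-out – percent cells above green-intensity threshold, converted to percent activation versus plate controls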
# Active calls of the source: *.
SMILES,Insulin prom act
COC(=O)c1[nH]c2cc(C)ccc2c1NC(=O)CN1CCCc2ccccc21,191*
Cc1ccc2cc(CCNC(=O)Cc3cccs3)c(=O)[nH]c2c1,202
COc1ccc(NC(=O)C(CCS(C)(=O)=O)N2C(=O)c3ccccc3C2=O)cc1 (stereo not drawn),-4
Cc1nn(-c2ccccc2)c(C)c1/C=N/n1c(-c2ccc(Cl)cc2)n[nH]c1=S,0
CCNC(=O)CC1C(=O)N(c2ccc(F)cc2)C(=O)N1CCc1ccc(OC)cc1 (stereo not drawn),154*
CCC(CC)NC(=O)COC(=O)c1ccc(NS(=O)(=O)c2ccc3c(c2)OCCO3)cc1,-5
CC(Sc1nnc(NC2CCCCC2)s1)C(=O)Nc1ccc2c(c1)C(=O)c1ccccc1C2=O (stereo not drawn),-8
O=[N+]([O-])c1ccc(COc2ccccc2/C=N/O)cc1,529*
CC1=NN(C(=O)c2ccccc2-n2cccc2)C(O)(C(F)(F)F)C1 (stereo not drawn),-3
O=C(Nc1ccccc1)Nc1cccc(Cl)c1Cl,-8
Cn1cnnc1SCC(=O)Nc1ccc2nc(SCc3ccccc3F)sc2c1,3
O=C(c1c(F)c(F)c(F)c(F)c1F)N1CCN(c2cccc(C(F)(F)F)c2)CC1,0
COc1ccc(C(=O)N2CCC(c3ccccc3)CC2)c(OC)c1OC,6
O=C(CN(C(=O)CSc1nc2ccccc2o1)c1ccccc1F)NC1CCCCC1,-3
O=C(CSc1ncccn1)NC(=O)c1ccccc1,7
O=[N+]([O-])c1ccc(N2N=C(c3ccco3)CC2c2ccccc2)cc1 (stereo not drawn),106
CC(O)C(NS(=O)(=O)c1ccc(Cl)cc1)C(=O)OCC(=O)N1CCN(c2ccccc2)CC1 (stereo not drawn),6
O=C(COC(=O)COc1ccccc1)NCc1ccccc1,0
CC1CC(C)(C)NC(=S)N1CCCC(=O)N1CCN(c2ccc(F)cc2)CC1 (stereo not drawn),-3
CC(=O)Nc1c(C(=O)N2CCN(c3ccccn3)CC2)cnn1-c1ccc(C)cc1,-7
Cc1cc(C)c2[nH]c(=O)c(CN(Cc3cccs3)C(=S)NCC3CCCO3)cc2c1 (stereo not drawn),-8
CN1CCN(NC(=O)c2cc(S(=O)(=O)N3CCOCC3)c(Cl)cc2Cl)CC1,-3
COC(=O)COc1ccc(-c2ccc(F)cc2)cc1C=O,450*
COC(=O)c1sc2nc(C)nc(SCC(=O)N3CCC(C(=O)O)CC3)c2c1C,0
CCc1c(C)nc(N)n2c(SCC(=O)N3CCCC(C)C3)nnc12 (stereo not drawn),182*
SMILES,Insulin prom act
CCCCNC(=O)CCN1N=C(c2ccccc2)CCC1=O,136
COc1ccc(CN2CCN(Cc3csc(C(C)=O)c3)CC2CCO)c(C)c1C (stereo not drawn),5
CCOc1ccc(NS(=O)(=O)c2ccc(NC(=S)NC(C)=O)cc2)cc1,7
c1coc(Cn2c(SCc3nc4ccccc4[nH]3)nnc2-c2cccs2)c1,123*
Cc1cc(NCCO)nc(-n2nc(C)cc2C)n1,-79
CC(C)NC(=O)c1cc2cc(Br)ccc2oc1=O,129*
Cc1ccc(-c2nn(-c3cc(Cl)ccc3[N+](=O)[O-])c(=O)c3ccccc23)cc1,2
Cc1c(C(=O)NCCSCc2c(Cl)cccc2Cl)cccc1[N+](=O)[O-],-3
COc1ccc(CNC(=O)COc2cc(=O)n(C)c3ccccc23)cc1,-7
O=C(CCl)N(c1ccc(Cl)cc1)c1c[nH]c2ccccc12,257*
N#Cc1sc2nc(-c3cccs3)cc(-c3ccccc3)c2c1N,0
Cc1c(C(=O)Oc2cccc3ccccc23)cnn1-c1ccccc1,-1
Cc1ccc(/C=C/C(=O)Nc2ccc(S(=O)(=O)Nc3ncccn3)cc2)cc1,-7
CCC(CC)C(=O)NCCCCc1ccccc1,-7
Cc1ccccc1NC(=O)C1CCN(S(=O)(=O)c2cccs2)CC1,-7
COc1ccc(NC(=O)c2cncc(Br)c2)cc1S(N)(=O)=O,-7
COc1ccc(NC(=O)C2CC(=O)OC23CCOC(C)(C)C3)cc1 (stereo not drawn),3
CCOC(=O)c1nsnc1NCCSC(=N)N,8
Cc1cccc(C(=O)NCc2nnc3c4ccccc4c(-c4ccccc4)nn23)c1,-2
CCOC(=O)c1cc2sc(C)cc2n1CC(=O)NCc1ccc(F)cc1,-82
O=[N+]([O-])c1ccc(CN2CCN(c3ccc4ccccc4n3)CC2)cc1,-6
COc1ccc(C(=O)NNC(=O)CCn2nnc(-c3ccc(C)cc3)n2)cc1OC,0
CCN(CCNC(=O)C1CCC(=O)N1Cc1ccc(C)cc1)c1ccccc1 (stereo not drawn),0

# Source: PubChem BioAssay (Columbia University Molecular Screening Center)
